In ChEMBL document CHEMBL1165965, “Synthesis and structure-activity relationships of 1,2,3,4-tetrahydropyrido[2,3-b]pyrazines as potent and selective inhibitors of the anaplastic lymphoma kinase” (Bioorg Med Chem, 2010):

Experiments:
[1] = test system: Mast/stem cell growth factor receptor Kit (Homo sapiens), P10721 [V559D,V654A]; experiment: Inhibition of KIT V559D,V654A mutant at 1 uM
How it was run: (§1)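 Single-concentration screen on the Ambit KINOMEscan platform, run against a panel of 250–400 kinases. Per-kinase inhibition was also summarized as S(90), the fraction of kinases inhibited by more than 90%.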

[2] = biological target: Serine/threonine-protein kinase 16 (Homo sapiens) (UniProt O75716); experiment: Inhibition of STK16 at 1 uM
Sequence of Serine/threonine-protein kinase 16 (Homo sapiens) (O75716 whole entry): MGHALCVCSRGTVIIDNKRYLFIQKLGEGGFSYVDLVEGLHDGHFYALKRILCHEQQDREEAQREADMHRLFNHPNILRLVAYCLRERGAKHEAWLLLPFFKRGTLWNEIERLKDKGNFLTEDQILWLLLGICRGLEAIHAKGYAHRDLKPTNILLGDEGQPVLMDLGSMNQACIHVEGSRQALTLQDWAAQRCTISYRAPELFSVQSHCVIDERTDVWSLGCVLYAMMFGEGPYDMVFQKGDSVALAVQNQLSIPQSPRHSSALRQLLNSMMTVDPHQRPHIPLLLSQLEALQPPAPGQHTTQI

[3] = biological target: Fibroblast growth factor receptor 3 (Homo sapiens) (UniProt P22607); experiment: Inhibition of FGFR3 at 1 uM; how it was run: as §1
Sequence of Fibroblast growth factor receptor 3 (Homo sapiens) (P22607 23-806 limits assumed): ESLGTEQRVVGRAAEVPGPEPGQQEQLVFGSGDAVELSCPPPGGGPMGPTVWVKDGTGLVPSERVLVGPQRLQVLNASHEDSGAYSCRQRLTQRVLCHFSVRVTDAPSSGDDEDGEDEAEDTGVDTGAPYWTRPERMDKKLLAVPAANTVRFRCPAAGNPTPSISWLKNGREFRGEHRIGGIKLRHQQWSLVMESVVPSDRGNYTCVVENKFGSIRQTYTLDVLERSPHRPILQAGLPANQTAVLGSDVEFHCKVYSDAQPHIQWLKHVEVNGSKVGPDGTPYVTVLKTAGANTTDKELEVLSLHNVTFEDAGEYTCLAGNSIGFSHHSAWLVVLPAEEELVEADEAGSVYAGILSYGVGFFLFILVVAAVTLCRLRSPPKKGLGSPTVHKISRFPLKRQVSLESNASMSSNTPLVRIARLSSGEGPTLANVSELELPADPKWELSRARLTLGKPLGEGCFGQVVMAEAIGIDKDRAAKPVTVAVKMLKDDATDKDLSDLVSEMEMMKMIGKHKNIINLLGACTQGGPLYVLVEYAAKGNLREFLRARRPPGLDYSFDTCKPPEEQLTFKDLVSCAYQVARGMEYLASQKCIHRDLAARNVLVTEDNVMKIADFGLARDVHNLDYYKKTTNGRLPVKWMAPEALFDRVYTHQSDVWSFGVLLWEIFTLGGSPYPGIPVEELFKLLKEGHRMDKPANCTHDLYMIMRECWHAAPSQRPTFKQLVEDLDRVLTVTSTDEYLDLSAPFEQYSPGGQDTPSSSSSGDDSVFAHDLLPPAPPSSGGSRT

[4] = test system: T1, Receptor-type tyrosine-protein kinase FLT3 (Homo sapiens), P36888 [D835H]; experiment: Inhibition of FLT3 D835H mutant at 1 uM; how it was run: as §1
T1 sequence (whole entry): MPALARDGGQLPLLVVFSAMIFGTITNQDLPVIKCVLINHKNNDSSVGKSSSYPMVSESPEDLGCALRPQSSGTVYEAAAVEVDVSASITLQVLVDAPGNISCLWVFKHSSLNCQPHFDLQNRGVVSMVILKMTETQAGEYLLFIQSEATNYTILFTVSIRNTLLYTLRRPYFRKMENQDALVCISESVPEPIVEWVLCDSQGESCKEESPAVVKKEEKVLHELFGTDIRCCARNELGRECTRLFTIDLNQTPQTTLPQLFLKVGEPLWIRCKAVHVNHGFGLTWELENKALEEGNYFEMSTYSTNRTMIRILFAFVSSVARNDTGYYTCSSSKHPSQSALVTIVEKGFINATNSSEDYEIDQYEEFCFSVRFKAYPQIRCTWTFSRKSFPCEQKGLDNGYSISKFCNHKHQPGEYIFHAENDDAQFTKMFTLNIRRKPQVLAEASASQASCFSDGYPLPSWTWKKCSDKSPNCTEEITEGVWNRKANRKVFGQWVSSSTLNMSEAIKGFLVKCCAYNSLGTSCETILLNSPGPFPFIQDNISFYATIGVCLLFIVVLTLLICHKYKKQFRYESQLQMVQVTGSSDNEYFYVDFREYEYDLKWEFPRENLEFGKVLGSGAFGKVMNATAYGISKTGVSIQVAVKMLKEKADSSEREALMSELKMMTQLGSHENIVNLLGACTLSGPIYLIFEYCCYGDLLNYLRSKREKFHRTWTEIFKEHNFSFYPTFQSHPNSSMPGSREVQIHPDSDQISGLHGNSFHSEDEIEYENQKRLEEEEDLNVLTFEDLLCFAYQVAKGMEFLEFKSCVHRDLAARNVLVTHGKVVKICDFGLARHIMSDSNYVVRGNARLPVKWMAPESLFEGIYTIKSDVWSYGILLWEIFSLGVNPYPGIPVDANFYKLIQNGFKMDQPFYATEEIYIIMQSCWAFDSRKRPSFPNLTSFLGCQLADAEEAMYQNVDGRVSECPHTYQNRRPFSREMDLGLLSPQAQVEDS

[5] = biological target: Epidermal growth factor receptor (Homo sapiens) (UniProt P04626+P00533+Q15303+P21860); experiment: Inhibition of EGFR L747-T751del, Sins mutant at 1 uM; type: protein assay
How it was run: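 Single-concentration screen using Ambit Bioscience KINOMEscan technology across a panel of 250–400 kinases. Per-kinase inhibition from this screen was summarized as S(90), the fraction of kinases inhibited by more than 90%.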

[6] = biological target: T2, Serine/threonine-protein kinase DCLK2 (Homo sapiens) (UniProt Q8N568); experiment: Inhibition of DCAMKL2 at 1 uM
T2 sequence (whole entry): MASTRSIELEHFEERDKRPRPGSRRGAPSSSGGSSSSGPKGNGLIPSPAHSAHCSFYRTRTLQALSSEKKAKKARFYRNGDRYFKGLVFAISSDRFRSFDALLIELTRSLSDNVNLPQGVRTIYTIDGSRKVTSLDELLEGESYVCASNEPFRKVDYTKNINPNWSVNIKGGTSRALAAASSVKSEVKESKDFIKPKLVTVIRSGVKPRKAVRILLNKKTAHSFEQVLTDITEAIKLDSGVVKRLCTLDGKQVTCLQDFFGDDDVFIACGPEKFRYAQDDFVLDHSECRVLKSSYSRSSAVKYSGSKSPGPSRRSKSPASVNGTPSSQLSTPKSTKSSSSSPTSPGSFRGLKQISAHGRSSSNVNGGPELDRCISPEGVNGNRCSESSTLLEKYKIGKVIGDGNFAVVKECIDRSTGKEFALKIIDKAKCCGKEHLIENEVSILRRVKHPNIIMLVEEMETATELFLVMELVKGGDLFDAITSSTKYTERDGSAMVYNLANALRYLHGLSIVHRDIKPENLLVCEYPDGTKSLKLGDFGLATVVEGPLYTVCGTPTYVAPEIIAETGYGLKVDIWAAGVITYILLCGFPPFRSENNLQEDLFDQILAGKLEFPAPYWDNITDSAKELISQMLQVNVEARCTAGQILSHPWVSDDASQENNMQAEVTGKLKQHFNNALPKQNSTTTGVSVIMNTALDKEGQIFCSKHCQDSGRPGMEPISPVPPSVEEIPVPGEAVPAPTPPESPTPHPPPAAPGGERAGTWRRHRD

Sequence of Mast/stem cell growth factor receptor Kit (Homo sapiens), P10721 [V559D,V654A] (P10721 whole entry V559D/V654A): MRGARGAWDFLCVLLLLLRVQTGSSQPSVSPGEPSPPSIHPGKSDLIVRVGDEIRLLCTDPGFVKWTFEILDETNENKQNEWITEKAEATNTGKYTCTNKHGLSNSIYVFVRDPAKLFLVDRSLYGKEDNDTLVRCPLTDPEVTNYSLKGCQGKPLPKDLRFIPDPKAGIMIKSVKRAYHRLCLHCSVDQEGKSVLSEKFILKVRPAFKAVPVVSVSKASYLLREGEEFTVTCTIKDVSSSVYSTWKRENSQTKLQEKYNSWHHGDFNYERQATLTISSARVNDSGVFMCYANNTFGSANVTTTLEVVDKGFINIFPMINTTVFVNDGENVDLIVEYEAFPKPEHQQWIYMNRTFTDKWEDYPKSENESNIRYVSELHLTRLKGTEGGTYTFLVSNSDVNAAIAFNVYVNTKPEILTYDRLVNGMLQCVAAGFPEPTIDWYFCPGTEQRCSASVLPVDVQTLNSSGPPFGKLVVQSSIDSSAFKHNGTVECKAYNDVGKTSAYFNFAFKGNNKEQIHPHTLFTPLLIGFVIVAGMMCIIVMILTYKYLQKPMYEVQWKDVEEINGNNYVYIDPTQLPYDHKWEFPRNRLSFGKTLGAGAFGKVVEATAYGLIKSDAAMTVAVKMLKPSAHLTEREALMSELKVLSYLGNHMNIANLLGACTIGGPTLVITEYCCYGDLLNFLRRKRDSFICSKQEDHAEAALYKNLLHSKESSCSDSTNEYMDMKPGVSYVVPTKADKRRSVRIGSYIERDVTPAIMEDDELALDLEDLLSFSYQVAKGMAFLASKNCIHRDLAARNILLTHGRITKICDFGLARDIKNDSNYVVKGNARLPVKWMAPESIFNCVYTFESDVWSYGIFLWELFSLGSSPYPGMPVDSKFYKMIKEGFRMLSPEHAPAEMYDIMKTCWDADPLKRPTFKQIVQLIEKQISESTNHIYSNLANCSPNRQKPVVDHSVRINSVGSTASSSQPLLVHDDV

Row | Compound | inhibition [1] | inhibition [2] | inhibition [3] | inhibition [4] | inhibition [5] | inhibition [6]
1 | COC1CCN(C(=O)c2ccc(-c3cnc4c(c3)N(Cc3cc(Cl)ccc3C(F)(F)F)CCN4)cc2)CC1 | < 50% | < 50% | < 50% | 77.2% | < 50% | –
2 | O=C(c1ccc(-c2cnc3c(c2)N(Cc2cc(Cl)ccc2C(F)(F)F)CCN3)cc1)N1CCCCC1 | < 50% | < 50% | < 50% | < 50% | < 50% | –
3 | O=C(O)c1ccc(-c2cnc3c(c2)N(Cc2cc(Cl)ccc2C(F)(F)F)CCN3)cc1 | < 50% | < 50% | < 50% | < 50% | < 50% | –
4 | O=C(c1ccc(-c2cnc3c(c2)N(Cc2cc(Cl)ccc2C(F)(F)F)CCN3)cc1)N1CCC(N2CCCC2)CC1 | < 50% | < 50% | < 50% | 90.1% | < 50% | –

Results, then the compound that gave them:

Row | inhibition [1] | inhibition [2] | inhibition [3] | inhibition [4] | inhibition [5] | inhibition [6] | Compound
5 | < 50% | < 50% | < 50% | 80% | < 50% | < 50% | CN1CCN(c2ccc(-c3cnc4c(c3)N(Cc3cc(Cl)ccc3Cl)CCN4)cn2)CC1
6 | < 50% | < 50% | < 50% | 82% | < 50% | < 50% | CN1CCN(c2ccc(-c3cnc4c(c3)N(Cc3cc(Cl)ccc3C(F)(F)F)CCN4)cn2)CC1
7 | < 50% | < 50% | < 50% | 93% | < 50% | 96% | FC(F)(F)c1ccc(Cl)cc1CN1CCNc2ncc(-c3ccnc(N4CCNCC4)c3)cc21
8 | < 50% | < 50% | < 50% | 81% | < 50% | < 50% | CC(=O)N1CCN(c2cc(-c3cnc4c(c3)N(Cc3cc(Cl)ccc3C(F)(F)F)CCN4)ccn2)CC1
9 | < 50% | < 50% | < 50% | 73% | < 50% | < 50% | CN1CCN(c2ccc(-c3cnc4c(c3)N(Cc3c(F)ccc(F)c3Cl)CCN4)cn2)CC1
10 | < 50% | < 50% | < 50% | 72.5% | < 50% | < 50% | CN1CCN(c2ccc(-c3cnc4c(c3)N(Cc3cc(F)ccc3F)CCN4)cn2)CC1
